Source: ChEMBL document CHEMBL1145964, “Antineoplastic agents. 487. Synthesis and biological evaluation of the antineoplastic agent 3,4-methylenedioxy-5,4'-dimethoxy-3'-amino-Z-stilbene and derived amino acid amides” (J Med Chem, 2003)
In brackets after ≈: the same amount, converted by molar mass. Several values for one entry are separate records, joined by “and”; a condition that tells them apart may be missing. Equal values may be shown once.

Assays:
[1] = Inhibitory activity against colon KM2OL2 cell line; type: functional; settings: Homo sapiens
[2] = Inhibitory activity against CNS SF-295 cell line; type: functional; settings: Homo sapiens
P388 = assay: Inhibitory activity against leukemia P388 cell line; type: functional; settings: Mus musculus, read-out: ED50 (the source's name)
[3] = Inhibitory activity against lung NSC NCI-H460 cell line; type: functional; settings: Homo sapiens
[4] = Inhibitory activity against pancreatic BXPC-3 cell line; type: functional; settings: Homo sapiens
[5] = Inhibitory activity against prostate DU145 cell line; type: functional; settings: Homo sapiens, DU-145
MCF7 [6] = assay: Inhibitory activity against breast MCF-7 cell line; type: functional; settings: Homo sapiens
[7] = molecular target: Tubulin alpha chain (Sus scrofa) (UniProt P02550); assay: Percent inhibitory activity (100 uM) against colchicine binding to tubulin […]; settings: Homo sapiens
Sequence of Tubulin alpha chain (Sus scrofa) (P02550 whole entry, looked up): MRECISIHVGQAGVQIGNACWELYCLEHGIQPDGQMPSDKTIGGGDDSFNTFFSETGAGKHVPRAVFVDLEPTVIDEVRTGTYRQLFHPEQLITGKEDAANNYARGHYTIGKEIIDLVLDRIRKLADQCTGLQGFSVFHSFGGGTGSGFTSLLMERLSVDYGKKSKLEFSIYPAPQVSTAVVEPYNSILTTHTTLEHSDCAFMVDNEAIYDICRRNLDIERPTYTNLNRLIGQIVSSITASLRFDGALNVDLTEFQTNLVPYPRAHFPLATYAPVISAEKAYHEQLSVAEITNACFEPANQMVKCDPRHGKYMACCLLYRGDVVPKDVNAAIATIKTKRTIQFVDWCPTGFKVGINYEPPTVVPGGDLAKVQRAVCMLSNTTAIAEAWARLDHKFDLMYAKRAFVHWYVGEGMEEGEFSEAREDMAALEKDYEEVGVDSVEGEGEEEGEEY
Outline: (§1)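 Cell-free colchicine-binding test: reaction mixtures held 1.0 µM tubulin, 5.0 µM [³H]colchicine and inhibitor at the stated level; percent inhibition of radiolabel binding recorded.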

MCF7 [8] = assay: Mitotic index in MCF-7 breast cancer cells was determined; type: functional, Homo sapiens
Tubulin [9] = assay: Inhibitory activity against tubulin (1.0 mg/mL) assembly was determined; settings: Homo sapiens
Mus musculus = species: Mus musculus; assay: Inhibitory activity against murine colon 26 adenocarcinoma cell; type: functional
MCF7 [10] = assay: Inhibitory activity against breast cancer cell line MCF-7; type: functional; settings: Homo sapiens
[11] = Inhibitory activity against pancreatic cell line BXPC-3; type: functional; settings: Homo sapiens
[12] = Inhibitory activity against prostate DU145; type: functional; settings: Homo sapiens, DU-145, Prostate gland
Tubulin [13] = assay: Inhibitory activity against tubulin (1.0 mg/mL) assembly was determined; settings: Homo sapiens; remark: listed apart in the source
[14] = molecular target: Tubulin alpha chain (Sus scrofa) (UniProt P02550); assay: Percent inhibitory activity (20 uM) against colchicine binding to tubulin […]; settings: Homo sapiens; outline: as §1
[15] = molecular target: Tubulin alpha chain (Sus scrofa) (UniProt P02550); assay: Percent inhibitory activity (2 uM) against colchicine binding to tubulin […]; settings: Homo sapiens
Outline: (§2)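 Binding of [³H]colchicine to purified tubulin, not a cell assay: reaction mixtures held 1.0 µM tubulin, 5.0 µM [³H]colchicine and test compound at 2 or 5 µM as indicated. Read-out is percent inhibition of colchicine binding.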

[16] = molecular target: Tubulin alpha chain (Sus scrofa) (UniProt P02550); assay: Percent inhibitory activity (5 uM) against colchicine binding to […]; settings: Homo sapiens
[17] = molecular target: Tubulin alpha chain (Sus scrofa) (UniProt P02550); assay: Percent inhibitory activity (5 uM) against colchicine binding to tubulin […]; settings: Homo sapiens; outline: as §2

Row | SMILES | GI50 [1] [mg/L] | GI50 [2] [mg/L] | EC50 (P388) [mg/L] | GI50 [3] [mg/L] | GI50 [4] [mg/L] | GI50 [5] [mg/L] | GI50 (MCF7 [6]) [mg/L] | inhibition [7] [%] | Mitotic index (MCF7 [8]) | IC50 (Tubulin [9]) [µM] | IC50 (Mus musculus) [µM] | GI50 (MCF7 [10]) [mg/L] | GI50 [11] [mg/L] | GI50 [12] [mg/L] | IC50 (Tubulin [13]) [µM] | inhibition [14] [%] | inhibition [15] | inhibition [16] [%] | inhibition [17] [%]
1 | COc1ccc(/C=C/c2cc(OC)c3c(c2)OCO3)cc1P(=O)([O-])O.[Na+] | 3.8 | 0.042 | 0.025 | 0.41 | 2.1 | 0.053 | 0.045 | – | – | – | – | – | – | – | – | – | – | – | –
2 | COc1ccc(/C=C\c2cc(OC)c3c(c2)OCO3)cc1NC(=O)C(N)Cc1ccc(O)cc1 (stereo not given) | 0.022 (≈ 0.0476 µM) | 0.0097 (≈ 0.021 µM) | 0.0475 (≈ 0.103 µM) | 0.012 (≈ 0.0259 µM) | 0.0067 (≈ 0.0145 µM) | 0.018 (≈ 0.0389 µM) | 0.035 (≈ 0.0757 µM) | 19 | 44 | > 40 | – | – | – | – | – | – | – | – | –
3 | COc1ccc(/C=C\c2cc(OC)c3c(c2)OCO3)cc1NC(=O)C(N)Cc1ccccc1 (stereo not given) | 0.034 (≈ 0.0761 µM) | 1.7 (≈ 3.81 µM) | 0.0585 (≈ 0.131 µM) | 0.044 (≈ 0.0985 µM) | 0.2 (≈ 0.448 µM) | 0.04 (≈ 0.0896 µM) | 0.044 (≈ 0.0985 µM) | 16 | 52 | > 40 | – | – | – | – | – | – | – | – | –
4 | COc1ccc(/C=C\c2cc(OC)c(OC)c(OC)c2)cc1N | – | – | – | – | – | – | – | – | – | – | 0.0051 | – | – | – | – | – | – | – | –
5 | COc1ccc(/C=C\c2cc(OC)c3c(c2)OCO3)cc1[N+](=O)[O-] | 0.45 (≈ 1.37 µM) | 0.33 (≈ 1 µM) | 0.227 (≈ 0.689 µM) | 0.35 (≈ 1.06 µM) | – | – | – | – | – | – | – | 0.36 (≈ 1.09 µM) | 0.38 (≈ 1.15 µM) | 0.64 (≈ 1.94 µM) | 0.39 | – | – | – | –
6 | COc1ccc(/C=C\c2cc(OC)c3c(c2)OCO3)cc1NC(=O)CN | 0.012 (≈ 0.0337 µM) | 0.059 (≈ 0.166 µM) | 0.0199 (≈ 0.0558 µM) | 0.0042 (≈ 0.0118 µM) | 0.025 (≈ 0.0702 µM) | 0.0028 (≈ 0.00786 µM) | 0.014 (≈ 0.0393 µM) | 66 | 52 | > 40 | – | – | – | – | – | 31 | – | – | –
7 | COc1ccc(/C=C/c2cc(OC)c3c(c2)OCO3)cc1[N+](=O)[O-] | > 10 | 4.6 (≈ 14 µM) | > 10 | > 10 | > 10 | > 10 | > 10 | – | – | – | – | – | – | – | – | – | – | – | –
8 | COc1ccc(/C=C\c2cc(OC)c3c(c2)OCO3)cc1NC(=O)C(N)CS (stereo not given) | 0.055 (≈ 0.137 µM) | 0.037 (≈ 0.0919 µM) | 0.332 (≈ 0.825 µM) | 0.032 (≈ 0.0795 µM) | 0.2 (≈ 0.497 µM) | 0.0046 (≈ 0.0114 µM) | 0.05 (≈ 0.124 µM) | 15 | 42 | > 40 | – | – | – | – | – | – | – | – | –
9 | COc1ccc(/C=C\c2cc(OC)c3c(c2)OCO3)cc1N [listing 1 of 2 here] | – | – | – | 0.005 (≈ 0.0167 µM) | – | – | 0.0047 (≈ 0.0157 µM) | – | – | 3.1 | – | – | – | – | – | – | – | – | –
10 | COc1ccc(/C=C\c2cc(OC)c(OC)c(OC)c2)cc1O [COMBRETASTATIN A4] | – | – | – | – | – | – | – | – | 57 | 2.1 | 0.018 | – | – | – | – | – | – | – | –
11 | COc1ccc(/C=C\c2cc(OC)c3c(c2)OCO3)cc1N [listing 2 of 2 here] | – | – | – | – | – | – | – | – | – | – | – | – | – | – | – | – | 84% and 87% | 95 | 94
12 | COc1ccc(/C=C\c2cc(OC)c3c(c2)OCO3)cc1N.Cl | 0.035 | 0.0082 | 0.0388 | 0.0057 | 0.075 | 0.0082 | 0.0042 | – | – | – | – | – | – | – | – | – | – | – | –
13 | COc1ccc(/C=C\c2cc(OC)c3c(c2)OCO3)cc1O [Combretastatin A-2] | 0.47 (≈ 1.57 µM) | 0.0083 (≈ 0.0276 µM) | 0.016 (≈ 0.0533 µM) | 0.043 (≈ 0.143 µM) | 0.014 (≈ 0.0466 µM) | 0.0054 (≈ 0.018 µM) | 0.0042 (≈ 0.014 µM) | – | – | – | – | – | – | – | – | – | 79% | – | 92
14 | COc1ccc(/C=C\c2cc(OC)c3c(c2)OCO3)cc1NC(=O)C(N)C(C)C (stereo not given) | 0.019 (≈ 0.0477 µM) | 0.055 (≈ 0.138 µM) | 0.306 (≈ 0.768 µM) | 0.064 (≈ 0.161 µM) | 0.012 (≈ 0.0301 µM) | 0.036 (≈ 0.0903 µM) | 0.037 (≈ 0.0929 µM) | 14 | 48 | > 40 | – | – | – | – | – | – | – | – | –
15 | COc1ccc(/C=C\c2cc(OC)c3c(c2)OCO3)cc1NC(=O)C(N)Cc1c[nH]c2ccccc12 (stereo not given) | 0.018 (≈ 0.0371 µM) | 0.042 (≈ 0.0865 µM) | 0.0653 (≈ 0.134 µM) | 0.053 (≈ 0.109 µM) | 0.044 (≈ 0.0906 µM) | 0.04 (≈ 0.0824 µM) | 0.035 (≈ 0.0721 µM) | 16 | 57 | > 40 | – | – | – | – | – | – | – | – | –
16 | COc1ccc(/C=C\c2cc(OC)c3c(c2)OCO3)cc1NC(=O)C(N)CO (stereo not given) | 0.019 (≈ 0.0492 µM) | 0.049 (≈ 0.127 µM) | 0.172 (≈ 0.445 µM) | 0.042 (≈ 0.109 µM) | 0.027 (≈ 0.0699 µM) | 0.014 (≈ 0.0362 µM) | 0.017 (≈ 0.044 µM) | 64 | 35 | > 40 | – | – | – | – | – | 22 | – | – | –
